Experimental data published in publication PMC2095803 (Nucleic Acids Research, 2007).
Blank lines part the entries; values can stand above or below the compound they belong to.

Assays:
[1] = UV deprotection studies of 5′-O-TBS derivatives; format: physicochemical; details: for DT1/2 (deprotection half-life time) at 302 nm / DT1/2 (deprotection half-life time) at 365 nm: 1 mM in methanol, 0.5 mW transilluminator, triplicate
How it was run: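 The test compound, in methanol at 1 mM in a scintillation vial, was irradiated with a 0.5 mW transilluminator at 302 or 365 nm. Aliquots taken at time intervals went to reverse-phase HPLC to follow loss of starting material and appearance of the deprotected product (loss of the 2-nitrobenzyl group). DT1/2 is the time at 50% deprotection, read from kinetic plots. Each compound was run in triplicate.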

Bst DNA polymerase [2] = target: T1, Bst DNA polymerase (Geobacillus stearothermophilus, UniProt P52026); assay: Oligonucleotide template assay; format: biochemical, Bacillus stearothermophilus; details: for Incorporation: Bst, five-base poly-thymidine template, high concentrations (100 μM)
T1 sequence (P52026 289-876 limits assumed): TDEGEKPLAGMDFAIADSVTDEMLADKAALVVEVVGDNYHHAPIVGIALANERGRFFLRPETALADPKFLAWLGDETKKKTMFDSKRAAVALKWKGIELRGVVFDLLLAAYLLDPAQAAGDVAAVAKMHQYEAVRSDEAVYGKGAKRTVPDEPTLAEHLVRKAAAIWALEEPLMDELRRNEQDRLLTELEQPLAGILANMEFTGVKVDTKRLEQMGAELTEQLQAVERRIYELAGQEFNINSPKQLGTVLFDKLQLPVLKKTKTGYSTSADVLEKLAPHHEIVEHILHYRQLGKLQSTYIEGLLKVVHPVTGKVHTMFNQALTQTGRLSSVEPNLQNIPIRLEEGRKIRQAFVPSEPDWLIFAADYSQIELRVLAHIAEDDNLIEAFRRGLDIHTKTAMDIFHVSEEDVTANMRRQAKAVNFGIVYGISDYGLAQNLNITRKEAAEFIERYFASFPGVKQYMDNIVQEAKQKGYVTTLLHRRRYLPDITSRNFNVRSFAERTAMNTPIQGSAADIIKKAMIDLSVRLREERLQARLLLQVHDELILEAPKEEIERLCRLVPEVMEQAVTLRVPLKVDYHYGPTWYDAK

[3] = target: T2, Vent(exo−) DNA polymerase (Thermococcus litoralis, UniProt P30317, D141A/E143A); details: screening with eight different DNA polymerases; cited from earlier work
T2 sequence (P30317 with tags, fused parts or gaps D141A/E143A): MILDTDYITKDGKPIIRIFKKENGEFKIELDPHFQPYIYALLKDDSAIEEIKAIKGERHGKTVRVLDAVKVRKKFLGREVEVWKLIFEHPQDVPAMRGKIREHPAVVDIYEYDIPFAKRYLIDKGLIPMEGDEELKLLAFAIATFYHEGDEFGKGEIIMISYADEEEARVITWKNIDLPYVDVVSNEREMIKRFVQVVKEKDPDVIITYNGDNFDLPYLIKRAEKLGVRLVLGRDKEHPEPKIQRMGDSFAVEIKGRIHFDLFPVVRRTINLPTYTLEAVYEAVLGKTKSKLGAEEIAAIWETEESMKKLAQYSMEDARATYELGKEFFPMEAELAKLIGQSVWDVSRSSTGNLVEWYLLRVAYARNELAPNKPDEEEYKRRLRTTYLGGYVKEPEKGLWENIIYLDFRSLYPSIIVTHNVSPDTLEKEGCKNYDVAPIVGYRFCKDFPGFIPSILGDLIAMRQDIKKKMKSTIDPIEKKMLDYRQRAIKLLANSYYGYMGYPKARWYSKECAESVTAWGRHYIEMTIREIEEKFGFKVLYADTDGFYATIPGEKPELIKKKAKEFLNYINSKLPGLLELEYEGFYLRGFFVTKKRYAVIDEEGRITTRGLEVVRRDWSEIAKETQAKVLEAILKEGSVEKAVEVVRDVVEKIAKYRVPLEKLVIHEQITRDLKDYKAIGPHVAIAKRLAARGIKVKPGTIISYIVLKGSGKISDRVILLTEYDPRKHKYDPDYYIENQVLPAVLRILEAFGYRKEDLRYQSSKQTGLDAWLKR

[4] = target: T2, Vent(exo−) DNA polymerase; assay: PEP; format: biochemical
Bst DNA polymerase [5] = target: T1, Bst DNA polymerase; assay: PEP; format: biochemical, Bacillus stearothermophilus
[6] = target: T3, DeepVent(exo−) DNA polymerase (Pyrococcus sp. GB-D, UniProt Q51334, D141A/E143A); assay: PEP; format: biochemical, Pyrococcus species GB-D
T3 sequence (Q51334 with tags, fused parts or gaps D141A/E143A): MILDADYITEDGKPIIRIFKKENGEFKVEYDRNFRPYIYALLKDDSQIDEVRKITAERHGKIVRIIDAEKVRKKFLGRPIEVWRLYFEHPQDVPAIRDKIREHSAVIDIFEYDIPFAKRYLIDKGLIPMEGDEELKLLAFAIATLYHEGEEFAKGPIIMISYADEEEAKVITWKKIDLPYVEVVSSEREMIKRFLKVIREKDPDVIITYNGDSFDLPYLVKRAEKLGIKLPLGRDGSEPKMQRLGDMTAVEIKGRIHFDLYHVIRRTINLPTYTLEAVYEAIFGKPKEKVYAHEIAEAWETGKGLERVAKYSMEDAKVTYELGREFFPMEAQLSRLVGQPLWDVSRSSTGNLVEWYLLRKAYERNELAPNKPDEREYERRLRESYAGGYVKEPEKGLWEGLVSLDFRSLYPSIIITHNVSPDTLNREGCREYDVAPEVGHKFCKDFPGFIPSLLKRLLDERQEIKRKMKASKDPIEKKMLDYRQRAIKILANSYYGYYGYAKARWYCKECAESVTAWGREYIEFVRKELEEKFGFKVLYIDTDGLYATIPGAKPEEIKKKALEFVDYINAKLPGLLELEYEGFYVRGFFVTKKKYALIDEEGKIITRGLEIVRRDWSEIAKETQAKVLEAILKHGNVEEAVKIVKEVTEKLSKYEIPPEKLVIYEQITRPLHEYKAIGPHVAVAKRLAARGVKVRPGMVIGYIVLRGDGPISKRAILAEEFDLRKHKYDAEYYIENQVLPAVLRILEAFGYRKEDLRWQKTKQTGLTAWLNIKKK

DT1/2 (deprotection half-life time) at 302 nm [1]: 0.767 min
DT1/2 (deprotection half-life time) at 365 nm [1]: 2.4 min
Structure (SMILES): CC(C)(C)[Si](C)(C)OC[C@H]1O[C@@H](n2cnc3c(NCc4ccccc4[N+](=O)[O-])ncnc32)C[C@@H]1O [IIIb, N^6-(2-Nitrobenzyl)-5’-O-tert-butyldimethylsilyl-2’-deoxyadenosine]

Activity by DNA polymerase incorporation assays (Bst DNA polymerase [2]): inactive
Incorporation (Bst DNA polymerase [2]): did not show significant incorporation
Structure (SMILES): Nc1ncnc2c1ncn2[C@H]1C[C@H](OCc2ccccc2[N+](=O)[O-])[C@@H](COP(=O)(O)OP(=O)(O)OP(=O)(O)O)O1 [Ic, 3’-O-(2-Nitrobenzyl)-2’-deoxyadenosine-5’-triphosphate]

Deprotection rate relative to compound Ib ([1]; faster than Ib at both deprotection wavelengths (302 and 365 nm)): approximately 3 fold
Structure (SMILES): CC(C)(C)[Si](C)(C)OC[C@H]1O[C@@H](n2cnc3c(N(Cc4ccccc4[N+](=O)[O-])Cc4ccccc4[N+](=O)[O-])ncnc32)C[C@@H]1O [IIb, N^6, N^6-Bis-(2-nitrobenzyl)-5’-O-tert-butyldimethylsilyl-2’deoxyadenosine]

Structure (SMILES): C=CCO[C@H]1C[C@H](n2cnc3c(N)ncnc32)O[C@@H]1COP(=O)(O)OP(=O)(O)OP(=O)(O)O [3′-O-allyl-dATP]
Activity as polymerase substrate [3]: limited activity at high micromolar concentrations

Activity by DNA polymerase incorporation assays (Bst DNA polymerase [2]): inactive
Incorporation (Bst DNA polymerase [2]): did not show significant incorporation
Structure (SMILES): O=[N+]([O-])c1ccccc1CN(Cc1ccccc1[N+](=O)[O-])c1ncnc2c1ncn2[C@H]1C[C@H](O)[C@@H](COP(=O)(O)OP(=O)(O)OP(=O)(O)O)O1 [IIc, N^6, N^6-Bis-(2-nitrobenzyl)-2’-deoxyadenosine-5’-triphosphate]

DT1/2 (deprotection half-life time) at 302 nm [1]: 1 min
DT1/2 (deprotection half-life time) at 365 nm [1]: 2.53 min
Structure (SMILES): CC(C)(C)[Si](C)(C)OC[C@H]1O[C@@H](n2cnc3c(N)ncnc32)C[C@@H]1OCc1ccccc1[N+](=O)[O-] [Compound Ib, 5’-O-tert-Butyldimethylsilyl-3’-O-(2-nitrobenzyl)-2’-deoxyadenosine]

Structure (SMILES): Nc1ncnc2c1ncn2[C@H]1C[C@H](O)[C@@H](COP(=O)(O)OP(=O)(O)OP(=O)(O)O)O1 [dATP, 2′-Deoxyadenosine triphosphate]
IC50 [4]: 1.6 ± 0.2 nM
IC50 (Bst DNA polymerase [5]): 1.2 ± 0.1 nM
IC50 [6]: 2.8 ± 0.2 nM
